Reference: ChEMBL document CHEMBL4602726, “Discovery of the First Vitamin K Analogue as a Potential Treatment of Pharmacoresistant Seizures” (J Med Chem, 2020)

Experiments:
[1] = Toxicity in CF1 mouse assessed as induction of abdominal constriction measured at time of treatment by writhing test; details: in vivo
[2] = Toxicity in CF1 mouse assessed as induction of lethargy; details: in vivo
[3] = Drug level corresponding to free EC50 in CD1 mouse at 200 to 400 mg/kg, ip by LC-MS/MS analysis; assay type: ADME, organism-based; details: in vivo
Mus musculus [4] = assay: Anti-seizure activity in CF1 mouse assessed as attenuation of psychomotor seizures at stimulus intensities of 32 mA at 400 mg/kg, ip measured at 0.25 to 4 hrs by 6 Hz limbic seizure test relative to control; assay type: functional
Summary of the method: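 Male CF-1 mice, n=8 per dose. 6 Hz, 3 s corneal stimulation at 32 or 44 mA. Compound given ip in miglyol840/DMSO (95%/5%). Time of peak effect found by testing at 0.25–4 h; dose-response run at that time. Protected if no stun, jaw/forelimb clonus, vibrissae twitching or Straub tail for ≥1 s. ED50 by Probit analysis.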

[5] = Toxicity in CF1 mouse assessed as induction of motor/sedative effects at 400 mg/kg, ip; assay type: organism-based; details: in vivo
Summary of the method: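 Rotarod at 6 rpm on the same animals immediately before 6 Hz stimulation, 1 h after ip dosing. A mouse falling three times within one minute was scored impaired.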

[6] = Drug reactivity with 2-mercaptoethanol measured over 24 hrs; assay type: physicochemical
Mus musculus [7] = assay: Anti-seizure activity in ip dosed CF1 mouse assessed as attenuation of clonic forebrain seizures treated 1 hr before PTZ dosing and measured after 30 mins by scPTZ test; assay type: functional
Summary of the method: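 Male CF-1 mice, n=8 per dose, given compound ip in 0.5% HPMC. PTZ 85 mg/kg s.c. in the neck at 1 h. Animals observed 30 min in isolation cages for clonic spasms lasting 3–5 s; those without spasms counted protected.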

Cytochrome P450 2C8 = target: T1, Cytochrome P450 2C8 (Homo sapiens, UniProt P10632); assay: Inhibition of CYP2C8 in human liver microsomes using isoform-specific probe substrates incubated for 15 to 30 mins by LC-MS/MS analysis; assay type: ADME
T1 sequence (P10632 whole entry): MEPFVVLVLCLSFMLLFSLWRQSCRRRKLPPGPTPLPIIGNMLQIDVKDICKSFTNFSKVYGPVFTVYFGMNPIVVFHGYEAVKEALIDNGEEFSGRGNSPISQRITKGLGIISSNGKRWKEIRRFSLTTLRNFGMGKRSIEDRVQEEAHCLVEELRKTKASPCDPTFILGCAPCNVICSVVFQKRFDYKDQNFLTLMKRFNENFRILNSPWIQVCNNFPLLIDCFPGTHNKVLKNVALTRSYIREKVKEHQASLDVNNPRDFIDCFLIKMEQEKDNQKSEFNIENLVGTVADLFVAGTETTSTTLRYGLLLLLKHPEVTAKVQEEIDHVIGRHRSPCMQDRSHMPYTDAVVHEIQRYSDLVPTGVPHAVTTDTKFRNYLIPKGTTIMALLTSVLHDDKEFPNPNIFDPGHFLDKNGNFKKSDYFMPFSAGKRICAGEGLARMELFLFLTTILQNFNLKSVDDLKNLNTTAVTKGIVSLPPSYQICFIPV
Summary of the method: (§1)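 Pooled mixed-gender human liver microsomes 0.2 mg/mL in 100 mM potassium phosphate with 2 mM NADPH. Isoform-specific probe substrates near Km. Organic solvent ≤1% final. Incubated 37°C for 15–30 min, quenched with acetonitrile plus internal standard. Probe metabolites measured by LC-MS/MS; percent inhibition versus vehicle, IC50 by variable-slope sigmoid fit.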

[8] = Drug level in CD1 mouse plasma at 400 mg/kg, ip after 4 hrs by LC-MS/MS analysis; assay type: ADME, organism-based
Summary of the method: (§2)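 Male mice fasted overnight and given ip dose in 95% Miglyol 840/5% DMSO. Plasma precipitated 3:1 with acetonitrile plus internal standard. Brain homogenized 3:1 in PBS, then acetonitrile extraction. LC-MS/MS in MRM mode, standard curve 1 ng/mL–10 μg/mL. Ratio = mean tissue (ng/g) over mean plasma (ng/mL) concentration.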

[9] = Toxicity in CF1 mouse assessed as induction of motor impairment during acute (1 hr) observation period by rotarod assay; details: mouse, in vivo, 1 h
Summary of the method: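 Male CF-1 mice, ip dosing in miglyol 840/DMSO (95%/5%), up to 800 mg/kg. Rotarod at 6 rpm done 1 h after dosing, on the same animals just before 6 Hz testing. Falling three times within one minute scored as impaired; animals also inspected visually.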

[10] = Drug level in CD1 mouse plasma at 400 mg/kg, ip after 0.5 hrs by LC-MS/MS analysis; assay type: ADME, organism-based; summary of the method: as §2
[11] = Tmax in CD1 mouse at 20 mg/kg, ip measured after 0.083 to 24 hrs by LC-MS/MS analysis; assay type: ADME, organism-based; details: in vivo
[12] = Cmax in CD1 mouse at 20 mg/kg, ip measured after 0.083 to 24 hrs by LC-MS/MS analysis; assay type: ADME, organism-based; design: dose 20 mg/kg, route intraperitoneal; details: in vivo
Summary of the method: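 Male CD-1 mice, 3 per route. Oral and ip at 20 mg/kg by gavage needle; iv at 5 mg/kg by tail vein. Vehicles were 20% DMA:40% PEG300:40% H2O for oral/iv and 5% DMSO:95% Neobee for ip. Blood sampled 0.083–24 h, plasma protein-precipitated with acetonitrile plus internal standard, LC-MS/MS (MRM). Non-compartmental analysis, linear trapezoidal AUC.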

Cytochrome P450 2C19 = Cytochrome P450 2C19 (Homo sapiens, UniProt P33261); assay: Inhibition of CYP2C19 in human liver microsomes using isoform-specific probe substrates incubated for 15 to 30 mins by LC-MS/MS analysis; assay type: ADME; summary of the method: as §1
Cytochrome P450 2D6 = Cytochrome P450 2D6 (Homo sapiens, UniProt P10635); assay: Inhibition of CYP2D6 in human liver microsomes using isoform-specific probe substrates incubated for 15 to 30 mins by LC-MS/MS analysis; assay type: ADME; summary of the method: as §1
Cytochrome P450 2B6 = target: T2, Cytochrome P450 2B6 (Homo sapiens, UniProt P20813); assay: Inhibition of CYP2B6 in human liver microsomes using isoform-specific probe substrates incubated for 15 to 30 mins by LC-MS/MS analysis; assay type: ADME; summary of the method: as §1
T2 sequence (P20813 whole entry): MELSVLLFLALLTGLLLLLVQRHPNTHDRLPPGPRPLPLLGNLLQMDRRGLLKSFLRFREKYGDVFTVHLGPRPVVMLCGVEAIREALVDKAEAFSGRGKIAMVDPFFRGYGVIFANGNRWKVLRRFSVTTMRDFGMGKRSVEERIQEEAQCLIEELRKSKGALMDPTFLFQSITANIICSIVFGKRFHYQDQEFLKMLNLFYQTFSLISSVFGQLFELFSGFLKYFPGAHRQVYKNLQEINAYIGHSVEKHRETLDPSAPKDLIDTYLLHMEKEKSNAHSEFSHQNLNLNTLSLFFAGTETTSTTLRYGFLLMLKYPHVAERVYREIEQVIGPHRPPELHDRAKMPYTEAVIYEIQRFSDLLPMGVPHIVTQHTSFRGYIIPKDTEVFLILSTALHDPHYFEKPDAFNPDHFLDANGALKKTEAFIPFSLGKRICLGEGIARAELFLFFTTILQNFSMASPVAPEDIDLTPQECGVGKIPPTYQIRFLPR

Chain of Cytochrome P450 2D6 (P10635 whole entry, canonical isoform): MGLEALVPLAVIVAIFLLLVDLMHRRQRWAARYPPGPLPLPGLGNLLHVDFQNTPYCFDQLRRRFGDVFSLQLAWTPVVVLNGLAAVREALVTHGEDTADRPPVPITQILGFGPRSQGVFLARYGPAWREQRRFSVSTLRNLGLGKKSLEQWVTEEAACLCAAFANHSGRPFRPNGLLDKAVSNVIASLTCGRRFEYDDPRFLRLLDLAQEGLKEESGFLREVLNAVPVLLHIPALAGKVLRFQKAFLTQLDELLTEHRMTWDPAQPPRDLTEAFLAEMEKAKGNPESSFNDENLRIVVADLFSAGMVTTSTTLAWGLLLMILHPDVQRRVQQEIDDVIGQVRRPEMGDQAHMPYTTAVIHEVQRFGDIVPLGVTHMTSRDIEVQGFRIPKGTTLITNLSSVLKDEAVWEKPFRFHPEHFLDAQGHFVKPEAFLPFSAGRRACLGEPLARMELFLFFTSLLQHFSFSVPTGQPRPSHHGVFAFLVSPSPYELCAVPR
Chain of Cytochrome P450 2C19 (P33261 whole entry, canonical isoform): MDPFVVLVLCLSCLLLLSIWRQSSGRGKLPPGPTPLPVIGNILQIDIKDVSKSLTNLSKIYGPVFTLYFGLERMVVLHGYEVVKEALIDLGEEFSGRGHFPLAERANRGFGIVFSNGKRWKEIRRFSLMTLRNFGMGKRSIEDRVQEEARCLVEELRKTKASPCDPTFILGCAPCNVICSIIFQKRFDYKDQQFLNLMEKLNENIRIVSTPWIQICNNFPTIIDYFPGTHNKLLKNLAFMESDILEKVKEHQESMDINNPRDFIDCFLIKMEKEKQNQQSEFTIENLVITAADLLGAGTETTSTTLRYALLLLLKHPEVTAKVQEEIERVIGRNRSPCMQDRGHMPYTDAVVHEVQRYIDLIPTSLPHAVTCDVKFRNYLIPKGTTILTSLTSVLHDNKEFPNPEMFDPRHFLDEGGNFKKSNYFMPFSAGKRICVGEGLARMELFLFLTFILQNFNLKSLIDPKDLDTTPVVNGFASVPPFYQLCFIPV

Compound: CC(C)CCNC1=CC(=O)c2ccccc2C1=O
- Activity [1]: Toxic
- Activity [2]: Toxic
- Drug uptake(free) [3]: 123 nM
- Activity (Mus musculus [4]): 100%
- Activity [5]: Non-Toxic
- Drug metabolism [6]: Metabolite_Notdetected
- ED50 (Mus musculus [7]): 349 mg/kg
- IC50 (Cytochrome P450 2C8): 54.1 µM
- concentration at 4 h [8]: 3740 ng/mL
- TD50 [9]: > 800 mg/kg
- concentration at 0.5 h [10]: 1260 ng/mL
- Tmax [11]: 1 h
- Cmax [12]: 320 ng/mL
- IC50 (Cytochrome P450 2C19): 16.4 µM
- IC50 (Cytochrome P450 2D6): > 100 µM
- IC50 (Cytochrome P450 2B6): 39.3 µM
